Source: PubChem
KCNK3 inh – human KCNK3 channel inhibitors, primary screen, CHO cells, FluxOR thallium flux, B-score. Potassium channel subfamily K member 3 (Homo sapiens), O14649. FluxOR fluorescence; hits give low values. B-score at 10 µM. 0.84% of 340,000 active. AID 602410, 2012;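 active = B-score under library mean minus 4 SD, starting fluorescence ratio at most library mean plus 5 SD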;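 note: more negative B-score means stronger inhibition of thallium flux through KCNK3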
hERG protect – hERG rescue from dofetilide block, primary screen, cell-based, CHO-hERG, FluxOR thallium flux, dofetilide IC70. Voltage-gated inwardly rectifying potassium channel KCNH2 (Homo sapiens), Q12809. dofetilide IC70 present. activation (rescue from dofetilide block), less the hit threshold, % at 10 µM. 0.51% of 310,000 active. AID 1511, 2009;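 active = activation above the mean of controls blocked by dofetilide plus 5 SD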;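 note: thallium influx through hERG after potassium depolarization seen as dye fluorescence rise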
Target sequence (Q12809 whole entry, looked up): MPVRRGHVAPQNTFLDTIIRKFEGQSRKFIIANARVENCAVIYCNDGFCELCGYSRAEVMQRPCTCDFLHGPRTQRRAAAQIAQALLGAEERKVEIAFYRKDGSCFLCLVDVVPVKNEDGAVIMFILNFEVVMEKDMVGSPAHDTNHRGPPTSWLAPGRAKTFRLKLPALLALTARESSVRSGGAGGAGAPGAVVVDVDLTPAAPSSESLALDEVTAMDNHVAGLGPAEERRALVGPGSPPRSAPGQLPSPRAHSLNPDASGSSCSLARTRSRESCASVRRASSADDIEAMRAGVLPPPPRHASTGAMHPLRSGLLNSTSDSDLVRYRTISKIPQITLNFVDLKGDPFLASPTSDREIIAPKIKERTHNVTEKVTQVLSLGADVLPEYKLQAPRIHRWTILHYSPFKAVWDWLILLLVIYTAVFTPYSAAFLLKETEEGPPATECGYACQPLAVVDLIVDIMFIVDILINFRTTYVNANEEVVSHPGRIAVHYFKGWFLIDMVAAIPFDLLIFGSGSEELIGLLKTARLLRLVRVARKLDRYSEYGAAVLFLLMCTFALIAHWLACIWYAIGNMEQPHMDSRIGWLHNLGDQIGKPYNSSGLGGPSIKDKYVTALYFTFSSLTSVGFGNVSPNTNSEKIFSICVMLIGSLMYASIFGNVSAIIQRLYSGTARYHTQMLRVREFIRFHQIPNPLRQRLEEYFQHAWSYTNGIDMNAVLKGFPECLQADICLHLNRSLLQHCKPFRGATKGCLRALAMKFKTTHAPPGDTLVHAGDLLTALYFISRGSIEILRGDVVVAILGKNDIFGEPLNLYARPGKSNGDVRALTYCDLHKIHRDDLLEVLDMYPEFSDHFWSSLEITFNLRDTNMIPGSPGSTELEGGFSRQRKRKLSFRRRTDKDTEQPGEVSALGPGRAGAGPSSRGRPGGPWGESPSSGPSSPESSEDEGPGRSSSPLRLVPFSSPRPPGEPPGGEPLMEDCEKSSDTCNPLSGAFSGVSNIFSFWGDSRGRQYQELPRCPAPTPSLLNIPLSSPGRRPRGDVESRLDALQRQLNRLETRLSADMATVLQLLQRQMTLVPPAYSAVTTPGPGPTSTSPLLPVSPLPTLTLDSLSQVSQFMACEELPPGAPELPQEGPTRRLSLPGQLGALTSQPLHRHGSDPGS
KCNK9 block – KCNK9 potassium channel inhibitors, primary screen, HEK293 cells, thallium flux | FluxOR thallium flux fluorescence; hits give low values | B-score at 10 µM | 1.2% of 310,000 active;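 active = ratio B-score over 3 SD below the library mean, with starting fluorescence within 5 SD of its mean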;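 note: negative B-score means less thallium flux so channel inhibition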
KCNQ1 inh – inhibitors of human KCNQ1 channel, primary screen, cell-based, thallium flux, high-throughput; Potassium voltage-gated channel subfamily KQT member 1 (Homo sapiens), P51787; CHO-K1 KCNQ1, FluxOR thallium flux fluorescence; hits give high values; B-score at 10 µM; 1.3% of 310,000 active;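 active = compounds whose thallium flux B-score, printed positive for inhibition, exceeds three library SD while starting fluorescence stays within three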;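 note: channel opened by potassium depolarization with thallium stimulus after 20 min compound exposure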
KCNQ1 act – potentiators or activators of KCNQ1 channel, primary screen, cell-based, thallium flux, high-throughput | B-score at 10 µM | 0.35% of 310,000 active | CHO-K1 KCNQ1, thallium flux FluxOR fluorescence; hits give high values | AID 2648, 2010 | Potassium voltage-gated channel subfamily KQT member 1 (Homo sapiens), P51787;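 active = fluorescence ratio B-score, a plate-corrected score, at least three library SD, with initial intensity B-score within 5 SD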
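Assay system: stable KCNQ1 CHO-K1 line; medium: assay buffer, equal DMSO in all wells; timing: 90 min dye loading and 20 min compound exposure, both at room temperature; technique: kinetic FluxOR thallium fluorescence, 10-s 1-Hz baseline, 110-s post-stimulus read; read-out basis: B score of baseline-normalized fluorescence ratio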
Active calls of the source: *; i = inactive; . = not tested or not shown. A selection: hits, their analogues and other compounds. The true share with any hit is near 3.1%.

SMILES	KCNK3 inh	hERG protect	KCNK9 block	KCNQ1 inh	KCNQ1 act
COc1ccc(C(=O)Nn2c(SCC(=O)c3ccccc3)nc3ccccc3c2=O)cc1	i	-20	i	i	i
CC(=O)/C=C\c1cn(-c2ncc(C(F)(F)F)cc2Cl)c2ccccc12	i	-10	i	6*	i
COc1ccccc1/C=C/C(=O)N1CCN(S(=O)(=O)c2cc(C)ccc2C)CC1	-8.8*	.	.	.	.
O=C(O)c1ccc(-c2nc(-c3ccc(Cl)cc3Cl)cs2)cc1	i	1	i	i	i
Cc1nc2ccccc2n1Cc1ccc(Br)cc1	i	-14	i	6*	i
CCOC(=O)COc1cc(N2C(=O)CSCC2=O)c(Cl)cc1Cl	i	2	i	i	i
COc1cc2c(cc1OC)C(c1ccc([N+](=O)[O-])cc1)N(C(C)=O)CC2 (stereo not drawn)	i	9.4*	i	i	i
COc1ccc(-c2csc3ncnc(N4CCN(C(=O)c5ccco5)CC4)c23)cc1	i	-23	i	i	i
COc1ccc(C=C2C=C(C(C)(C)C)C(=O)C(C(C)(C)C)=C2)cc1OC	i	-4	i	6*	i
S=c1ncc2[nH]c(=S)[nH]c2[nH]1	i	.	.	.	.
O=C(OCC#Cc1c(COC(=O)c2ccccc2)nnn1Cc1ccccc1)c1ccccc1	i	-9	i	i	i
CCOc1ccc(C(Nc2cccnc2)c2cc(Cl)c3cccnc3c2O)cc1 (stereo not drawn)	i	-11	i	8*	i
CCOc1ccc2c(C)cc(=O)oc2c1OCC	i	-4	i	i	i
O=C(NCCN1CCOCC1)c1ccc(/C=C2\Sc3ccccc3N(Cc3ccccc3F)C2=O)cc1	i	-19	i	11*	i
O=C(O)CCC(=O)Nc1cc(C(F)(F)F)cc(C(F)(F)F)c1	i	-9	i	i	i
Cc1ccc([N+](=O)[O-])cc1N=Nc1c(-c2ccc([N+](=O)[O-])cc2)[nH]n(C(N)=S)c1=O	i	-25	i	7*	i
COc1ccc(C(=O)NCCCn2cccn2)cc1OC1CCN(C(C)=O)CC1	i	-6	i	i	i
Cc1cn([C@H]2C[C@H](O)[C@@H](CCC(=O)NCCc3cnc[nH]3)O2)c(=O)[nH]c1=O	i	.	.	.	.
CCN(c1ccccc1)S(=O)(=O)c1ccc(C(=O)Nc2cc(C)ccn2)cc1	i	.	.	.	.
C/C(Cl)=C\Cn1c(O)c(N=NC(N)=S)c2cc(Br)ccc21	i	26*	i	i	19*
OC[C@@H](O)C1OC2NC(=S)OC2C1O (stereo partly drawn)	i	7.7*	i	i	i
O=C1/C(=N\S(=O)(=O)c2cccs2)C([n+]2cccc(Cc3ccccc3)c2)=C([O-])c2ccccc21	i	-8	-6.6*	i	i
CCC(c1nnnn1CCc1ccccc1)N(Cc1ccco1)Cc1cc2cc(C)cc(C)c2[nH]c1=O (stereo not drawn)	i	-7	i	i	i
Cc1cccc(CSc2nc3ccccc3c(=O)n2C)c1	-9.3*	.	.	.	.
CCN(CCCn1c(=S)[nH]c2ncccc2c1=O)c1ccccc1	i	38*	i	i	i
SMILES	KCNK3 inh	hERG protect	KCNK9 block	KCNQ1 inh	KCNQ1 act
O=C(CSCc1ccccc1)Nc1ccc2c(c1)OCO2	i	-4	i	i	i
O=C(Nc1cccc(NC(=O)c2cccs2)c1)c1ccco1	i	-13	-6.6*	i	i
COCCN(Cc1cc2cc3c(cc2nc1Cl)OCO3)C(=O)c1ccc(C)cc1	i	-6	i	i	29*
COc1ccc2o/c(=N\O)c(C(=O)Nc3ccc(C)cc3)cc2c1	i	-11	i	6*	i
COc1ccccc1/C=N/Nc1cc(N(C)C)nc(N(C)C)n1	i	-7	i	6*	i
O=C(OCCN=C1NS(=O)(=O)c2ccccc21)c1cccs1	i	-6	i	i	i
CC1CCCN(S(=O)(=O)c2ccc(NC(=O)CN3C(=O)NC(C)(c4ccccc4)C3=O)cc2)C1 (stereo not drawn)	i	-12	i	i	i
O=C(CS(=O)(=O)c1ccc(Cl)cc1)NCCS(=O)(=O)c1ccc(Cl)cc1	i	-9	i	i	i
Cc1ccc(NC(=O)c2ccc([N+](=O)[O-])s2)cc1S(=O)(=O)N1CCOCC1	i	.	.	.	.
COc1ccccc1CN1CCC(CNS(=O)(=O)c2cc(-c3onc(C)c3C)ccc2OC)CC1	i	-9	i	i	i
Cc1ccccc1NC(=O)NC1(C(=O)NCc2ccco2)CCCCC1	i	-5	i	i	i
O=[N+]([O-])c1cc([N+](=O)[O-])c(Oc2ccccc2F)cc1NN1CCCCC1	i	-15	i	i	i
O=C1c2ccccc2C(Nc2ccc(-c3nc4ccccc4[nH]3)cc2)N1Cc1ccco1 (stereo not drawn)	-11*	-13	i	i	i
COc1ccccc1N(CC(=O)NCCSCc1ccc(C)cc1)S(=O)(=O)c1ccccc1	i	-18	i	10*	i
CC(C)(C)C1=CC(O)(c2ccccc2)C=C(C(C)(C)C)C1=O	i	-13	i	8*	i
CCN(Cc1ccccc1)C(=O)CN1C(=O)COc2ccc(S(=O)(=O)N3CCCCCC3)cc21	i	-15	i	i	i
Cc1cccc(-c2cc3nc4c(c(NCc5ccco5)n3n2)CCCC4)c1	i	-9	-7.2*	i	i
O=C(COC(=O)C1CCN(c2ccc(C(F)(F)F)cn2)CC1)c1ccccc1Cl	i	-16	i	i	i
CCOc1ccc(S(=O)(=O)N2CCCC(C(=O)NCc3ccncc3)C2)cc1 (stereo not drawn)	i	-11	i	i	i
CN(C(=S)Nc1ccc(SC(F)F)cc1)C(c1ccccc1)c1ccccc1	i	-11	i	10*	i
COc1ccc(C(=O)Nn2cnc3scc(-c4cccs4)c3c2=O)c(O)c1	-11*	-13	i	i	i
